Assay results gathered from unrelated publications.
Mode: inhibitor
CDK5: Cyclin-dependent kinase 5 (CDK5, Homo sapiens, UniProt Q00535)
CDK5 with p25: Cyclin-dependent kinase 5, with p25 (CDK5, Homo sapiens, UniProt Q00535)
CDK5 with p35: Cyclin-dependent kinase 5, with p35 (CDK5, Homo sapiens, UniProt Q00535)

CCN1CCN(Cc2ccc(NC(=O)c3ccc(C)c(Oc4ccnc5[nH]ccc45)c3)cc2C(F)(F)F)CC1 — inhibition (CDK5; target engagement in cells, chemoproteomics; Huh-7; 10 µM): -42.6%
COc1cc2ncnc(Nc3ccc(Oc4ccccc4)cc3C)c2cc1OC — inhibition (CDK5 with p25; enzyme activity; 1 µM): 7%
CNCc1ccc(-c2cc(-c3nc(-c4ccc(S(=O)(=O)C(C)C)cc4)cnc3N)on2)cc1 — inhibition (CDK5 with p35; enzyme activity; 2 µM): 16%
COc1cc(-c2cc(-c3ccc(N4CCNCC4)cc3)cnc2C)cc(OC)c1OC — inhibition (CDK5; enzyme activity; 0.1 µM): 2%
Nc1nc(Nc2ccc(S(N)(=O)=O)cc2)sc1C(=O)c1ccccc1[N+](=O)[O-] — inhibition (CDK5; enzyme activity; 0.1 µM): 95 to 96%
CN1CC(Oc2cnc(C#N)cc2-c2ccn3nc(NC(=O)C4CC4)cc3c2)C1 — inhibition (CDK5 with p35; enzyme activity; 1 µM): 12%
COc1cc2ncnc(Nc3ccc(Oc4ccccc4)c(C)c3C)c2cc1OC — inhibition (CDK5 with p35; enzyme activity; 1 µM): -1%
Cc1ccc(-n2nc(C(C)(C)C)cc2NC(=O)Nc2ccc(OCCN3CCOCC3)c3ccccc23)cc1 — inhibition (CDK5 with p35; enzyme activity; 10 µM): -26%
CNc1cc(Oc2cc(C(=O)Nc3cc(N4CCN(C)CC4)cc(C(F)(F)F)c3)ccc2C)ncn1 — inhibition (CDK5; target engagement in cells, chemoproteomics; Huh-7; 1 µM): -37.2%
CC[C@H](C)[C@H](NC(=O)[C@H](CCC(N)=O)NC(=O)[C@H](CC(C)C)NC(=O)[C@H](CCSC)NC(=O)[C@H](CCCCN)NC(=O)[C@H](CO)NC(=O)[C@H](CO)NC(=O)[C@H](CCSC)NC(=O)[C@H](CC(C)C)NC(=O)[C@H](CC(N)=O)NC(=O)[C@@H](NC(=O)[C@@H](NC(=O)[C@H](CO)NC(=O)[C@H](CC(C)C)NC(=O)[C@H](CS)NC(=O)[C@H](CCCNC(=N)N)NC(=O)[C@H](CC(=O)O)NC(=O)[C@H](Cc1c[nH]c2ccccc12)NC(=O)[C@H](Cc1ccccc1)NC(=O)[C@H](C)NC(=O)[C@H](CCC(=O)O)NC(=O)[C@@H](N)CCCCN)C(C)C)[C@@H](C)CC)C(=O)N[C@@H](CC(N)=O)C(=O)N[C@@H](C)C(=O)O — inhibition (CDK5 with p25; enzyme activity, radiometric; 10 µM): 13%
CN(C)C1CCN(CC#Cc2nn(C3CCCC3)c3nc(NCc4ccccc4)ncc23)C1 (centres unmarked) — inhibition (CDK5 with p25; enzyme activity, FRET; 10 µM): 3%
